# Measurements collected from several papers.
# Compare with care: the assays were run in different laboratories.
# ABL1 T315I phosphorylated: Tyrosine-protein kinase ABL1, phosphorylated (ABL1, Homo sapiens, UniProt P00519, T315I)
# ABL1 E255K phosphorylated: Tyrosine-protein kinase ABL1, phosphorylated (ABL1, Homo sapiens, UniProt P00519, E255K)
# ABL1 phosphorylated: Tyrosine-protein kinase ABL1, phosphorylated (ABL1, Homo sapiens, UniProt P00519)
# ABL1 F317L: Tyrosine-protein kinase ABL1 (ABL1, Homo sapiens, UniProt P00519, F317L)
# ABL1 Y253F phosphorylated: Tyrosine-protein kinase ABL1, phosphorylated (ABL1, Homo sapiens, UniProt P00519, Y253F)
# ABL1 non-phosphorylated: Tyrosine-protein kinase ABL1, non-phosphorylated (ABL1, Homo sapiens, UniProt P00519)
# ABL1 F317L non-phosphorylated: Tyrosine-protein kinase ABL1, non-phosphorylated (ABL1, Homo sapiens, UniProt P00519, F317L)
# ABL1 H396P: Tyrosine-protein kinase ABL1 (ABL1, Homo sapiens, UniProt P00519, H396P)
# ABL1 Q252H non-phosphorylated: Tyrosine-protein kinase ABL1, non-phosphorylated (ABL1, Homo sapiens, UniProt P00519, Q252H)
# ABL1 F317L phosphorylated: Tyrosine-protein kinase ABL1, phosphorylated (ABL1, Homo sapiens, UniProt P00519, F317L)
# ABL1 Q252H: Tyrosine-protein kinase ABL1 (ABL1, Homo sapiens, UniProt P00519, Q252H)
SMILES,target,assay,setting,remaining binding [%]
C[C@@H](c1ccc(-n2cnc3c(N)ncnc32)cc1)N1CCc2nn(C)c(Cc3ccccc3)c2C1=O,ABL1 T315I phosphorylated,"binding, competition with immobilised ligand",0.1 µM,78
c1cnn2ncc(-c3ccnc(N4CCC45COC5)n3)c2c1,"Tyrosine-protein kinase ABL1 (ABL1, Homo sapiens, UniProt P00519, E255K)",binding,1 µM,63
O=C(NCC1CCOCC1)c1n[nH]cc1NC(=O)c1c(F)cccc1F,ABL1 E255K phosphorylated,"binding, competition with immobilised ligand",1 µM,88
c1cncc(-c2cccc(Nc3nccc(NC4CCCCC4)n3)c2)c1,ABL1 phosphorylated,"binding, competition with immobilised ligand",10 µM,32
O=C(c1ccc(Nc2nccc(-c3cc4ccccc4s3)n2)cc1)N1CCC(N2CCCC2)CC1,ABL1 phosphorylated,"binding, competition with immobilised ligand",1 µM,21
COc1ncc2cc3ccccc3nc2c1C#N,"Tyrosine-protein kinase ABL1, phosphorylated (ABL1, Homo sapiens, UniProt P00519, F317I)","cell-free assay, competition with immobilised ligand",5 µM,100
CN1CCN(c2ccc(Nc3nccc(-c4ccccc4)n3)cc2C(F)(F)F)CC1,ABL1 F317L,binding,10 µM,66
Cn1nc(C(F)(F)F)cc1-c1cnc(N2CCc3cc(S(=O)(=O)Nc4c(F)cc(Cl)cc4F)cc(N4CCCC4=O)c32)nc1,ABL1 T315I phosphorylated,"cell-free assay, competition with immobilised ligand",1 µM,82
C=CC(=O)N1CCC(C(=O)NCC(=O)N2CCN(c3nc(-c4cnc(N)nc4C(F)F)nc(N4CCOCC4)n3)CC2)CC1,ABL1 Y253F phosphorylated,"binding, competition with immobilised ligand",1 µM,90
COc1ccnn2ncc(-c3ccnc(N(C)C)n3)c12,ABL1 F317L,binding,1 µM,85
CC(=O)N1CCC(c2ccc(C(=O)NC3=NCCN3)cc2C(F)(F)F)CC1,ABL1 non-phosphorylated,"cell-free assay, competition with immobilised ligand",1 µM,95
O=C(c1ccc(Nc2ncc(Cl)c(-c3ccc(Cl)s3)n2)cc1)N1CCC(N2CCCC2)CC1,ABL1 F317L non-phosphorylated,"binding, competition with immobilised ligand",1 µM,65
CN(CCCC(F)(F)F)c1nccc(-c2cnn3ncccc23)n1,ABL1 H396P,binding,1 µM,95
COc1cc(-c2cn(C3CCc4ccccc4N(CC(F)(F)F)C3=O)nn2)ccc1-n1ccc(C)n1 (stereo not shown),ABL1 Y253F phosphorylated,"cell-free assay, competition with immobilised ligand",1 µM,87
Cc1cnc(Nc2ccc(C(=O)N3CCC(N4CCCC4)CC3)cc2)nc1-c1cc2ccccc2s1,ABL1 Q252H non-phosphorylated,"binding, competition with immobilised ligand",1 µM,1.1
CO[C@H]1CC[C@H](CNc2ccc(S(=O)(=O)NC(=O)c3ccc(N4CCN(CC5=C(c6ccc(Cl)cc6)CC(C)(C)CC5)CC4)cc3Oc3cnc4[nH]ccc4c3)cc2[N+](=O)[O-])CC1,ABL1 F317L phosphorylated,"cell-free assay, competition with immobilised ligand",1 µM,83
C[C@H]1CCN(c2nccc(-c3cnn4ncccc34)n2)C1,ABL1 Q252H,binding,1 µM,84
O=C(NCCCN1CCOCC1)c1ccc(Nc2ncc(Cl)c(-c3ccc(Cl)s3)n2)cc1,ABL1 E255K phosphorylated,"binding, competition with immobilised ligand",1 µM,37
F[C@@H]1CCN(c2nccc(-c3cnn4ncccc34)n2)C1,"Tyrosine-protein kinase ABL1 (ABL1, Homo sapiens, UniProt P00519, T315I)",binding,1 µM,100
CCN1CCN(Cc2ccc(C(=O)Nc3ccc(C)c(Oc4ccc5c(c4)CC(=O)N5)c3)cc2C(F)(F)F)CC1,ABL1 Q252H non-phosphorylated,"binding, competition with immobilised ligand",1 µM,3
C[C@@H]1CN(c2cc(-c3n[nH]c4ccc(OC5(C)CC5)cc34)ncn2)C[C@H](C)O1,ABL1 Y253F phosphorylated,"cell-free assay, competition with immobilised ligand",0.1 µM,66
FC(F)(F)Oc1cccc(-c2cnc3ccc(-c4ccncc4)nn23)c1,ABL1 non-phosphorylated,"cell-free assay, competition with immobilised ligand",5 µM,68
O=C(NCc1ncc(C(F)(F)F)cc1Cl)c1ccc2c(c1)C1(CCS(=O)(=O)CC1)[C@H](C1CC1)N2S(=O)(=O)c1ccc(F)cc1,ABL1 phosphorylated,"cell-free assay, competition with immobilised ligand",1 µM,71
Cc1cnn2ncc(-c3ccnc(N(C)C)n3)c2c1,ABL1 H396P,binding,1 µM,81
Nc1ncc2c(n1)-c1c([nH]c3ccc(C#CC4CC4)cc13)CCCC2,"Tyrosine-protein kinase ABL1, non-phosphorylated (ABL1, Homo sapiens, UniProt P00519, T315I)","binding, competition with immobilised ligand",1 µM,79
COc1cnc(Nc2cccc(S(N)(=O)=O)c2)nc1N1CCN(c2ccccc2)CC1,ABL1 F317L phosphorylated,"binding, competition with immobilised ligand",1 µM,74
O=C(Nc1c[nH]nc1C(=O)NC1CCNCC1)c1cc(F)cc(F)c1,ABL1 F317L non-phosphorylated,"binding, competition with immobilised ligand",1 µM,100
N[C@@H]1CCN(c2nccc(-c3cnn4ncccc34)n2)C1,ABL1 Q252H,binding,1 µM,74
CNC(=O)[C@@H]1CC[C@@H](n2c(-c3ccc4cnccc4c3)nc3ccc(C(=O)NCc4cccc(C(N)=O)c4)cc32)C1,ABL1 phosphorylated,"binding, competition with immobilised ligand",1 µM,90
CN(C)c1ncnc(-c2ccc3nc(Nc4cc(CN5CCN(C(=O)CC(F)(F)F)CC5)ccn4)[nH]c3c2)c1Cl,ABL1 E255K phosphorylated,"binding, competition with immobilised ligand",1 µM,49
O=C(c1ccc(Nc2ncc(Cl)c(-c3cc4ccccc4s3)n2)cc1)N1CCC(N2CCCC2)CC1,"Tyrosine-protein kinase ABL1, non-phosphorylated (ABL1, Homo sapiens, UniProt P00519, H396P)","binding, competition with immobilised ligand",1 µM,1.8
COc1cnc(Nc2cccc(S(N)(=O)=O)c2)nc1N1CCN(c2ccccc2)C(=O)C1,"Tyrosine-protein kinase ABL1, non-phosphorylated (ABL1, Homo sapiens, UniProt P00519, F317I)","binding, competition with immobilised ligand",1 µM,89
CN([C@@H]1CCc2c(CC(=O)O)c3ccccc3n2C1)S(=O)(=O)c1ccc(F)cc1,ABL1 F317L phosphorylated,"cell-free assay, competition with immobilised ligand",1 µM,92
O=C(NCCCN1CCOCC1)c1ccc(Nc2nccc(-c3cc4ccccc4s3)n2)cc1,ABL1 E255K phosphorylated,"binding, competition with immobilised ligand",1 µM,45
